Key:
[1] = system: LS1034 colon cancer cell lines with and without ABCB1 knockout
[2] = system: ABCB1-expressing cancer cells; assay: Viability of ABCB1-expressing cancer cells; type: cell-based, human; conditions: compared with tepoxalin
[3] = system: SF295 glioma cell line; assay: Viability of SF295 cells with and without MTF1 knockout; type: cell-based, human; conditions: for change of drug sensitivity after MTF1 knockout: SF295 cells, CRISPR/Cas9 MTF1 knockout vs control
Summary of the method: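 SF295 glioma cells: wild-type, Cas9 with GFP sgRNA, or Cas9 with MTF1 sgRNAs. Knockout was confirmed by NGS indel assay and loss of MTF1 target gene expression by RNA-seq. Cells were seeded at 2000 cells/well and dosed the next day. CellTiter-Glo viability was normalized to vehicle and reported as the mean of 3 independently treated wells with SD.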

[4] = target: ABCB1 (Homo sapiens, UniProt P08183); assay: ABCB1 activity assays; type: cell-based; conditions: MDR1-MDCK cells; calcein AM and loperamide transport assays
Chain of ABCB1 (P08183 whole entry): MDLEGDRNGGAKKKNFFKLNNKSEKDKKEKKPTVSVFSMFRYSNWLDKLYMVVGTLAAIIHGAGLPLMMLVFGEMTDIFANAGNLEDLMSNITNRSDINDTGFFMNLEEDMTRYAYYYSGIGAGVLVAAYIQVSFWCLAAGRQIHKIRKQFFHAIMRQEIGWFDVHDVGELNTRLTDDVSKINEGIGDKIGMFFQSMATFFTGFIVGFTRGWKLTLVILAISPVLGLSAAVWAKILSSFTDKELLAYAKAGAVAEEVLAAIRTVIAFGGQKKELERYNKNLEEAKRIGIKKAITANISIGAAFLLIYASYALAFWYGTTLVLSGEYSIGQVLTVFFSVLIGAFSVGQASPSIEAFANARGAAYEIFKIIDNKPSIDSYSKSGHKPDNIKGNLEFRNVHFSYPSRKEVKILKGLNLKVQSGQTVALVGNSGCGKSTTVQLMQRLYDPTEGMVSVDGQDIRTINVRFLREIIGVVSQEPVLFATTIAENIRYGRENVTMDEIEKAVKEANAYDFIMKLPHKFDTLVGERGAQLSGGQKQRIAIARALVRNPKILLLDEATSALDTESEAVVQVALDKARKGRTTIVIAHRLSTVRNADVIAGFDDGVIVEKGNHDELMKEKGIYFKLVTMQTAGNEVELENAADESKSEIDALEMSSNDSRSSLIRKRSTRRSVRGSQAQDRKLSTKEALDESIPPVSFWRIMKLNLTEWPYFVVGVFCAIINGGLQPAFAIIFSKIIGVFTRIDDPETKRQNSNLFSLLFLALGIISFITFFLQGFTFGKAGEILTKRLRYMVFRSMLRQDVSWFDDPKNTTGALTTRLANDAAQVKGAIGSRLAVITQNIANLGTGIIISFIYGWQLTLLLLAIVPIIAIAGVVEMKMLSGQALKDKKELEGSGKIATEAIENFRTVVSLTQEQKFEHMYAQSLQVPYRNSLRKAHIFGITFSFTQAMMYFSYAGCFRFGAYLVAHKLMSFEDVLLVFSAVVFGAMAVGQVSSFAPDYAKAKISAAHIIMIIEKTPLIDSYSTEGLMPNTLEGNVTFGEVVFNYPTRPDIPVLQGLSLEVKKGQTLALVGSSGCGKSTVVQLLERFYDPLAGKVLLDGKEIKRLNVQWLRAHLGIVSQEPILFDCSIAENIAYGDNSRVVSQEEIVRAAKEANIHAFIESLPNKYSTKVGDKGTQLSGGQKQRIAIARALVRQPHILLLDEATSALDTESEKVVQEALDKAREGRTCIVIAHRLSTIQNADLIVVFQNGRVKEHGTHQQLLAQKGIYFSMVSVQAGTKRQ
Summary of the method: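 Calcein AM efflux assay: MDR1-MDCK (MDCKII) cells incubated with test compound and calcein AM; fluorescence read-out expressed as percent ABCB1 inhibition, mean of 3 replicates. Transport assay: loperamide added to the apical side of an MDR1-MDCK monolayer and basolateral transport quantified over 60 minutes, with test compound or verapamil positive control.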

[5] = system: Kuramochi ovarian cancer cell line; assay: Viability of Kuramochi wild type and ABCB1-overexpressing cells; type: cell-based, human; conditions: low-expressing, tepoxalin-insensitive cell line (Kuramochi), 8 days
Summary of the method: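 Kuramochi ovarian cancer cells, wild-type or ABCB1-overexpressing, were grown in RPMI with 10% FBS and seeded at 2000 cells/well. Compound was added the next day and cells were treated for 8 days. Viability was read by CellTiter-Glo luminescence, normalized to vehicle, and reported as the mean of 3 independently treated wells with SD.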

[6] = system: LS1034 colorectal cancer cells; assay: Cellular viability assay; type: cell-based; conditions: Homo sapiens, LS-1034
Summary of the method: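 LS1034 cells were grown in RPMI with 10% heat-inactivated FBS and 1% penicillin-streptomycin, and tested mycoplasma-negative. They were seeded at 2000 cells/well and digitally dispensed with compound the next day. Exposure was 5 days. CellTiter-Glo luminescence was read, replicate wells were averaged and normalized to vehicle, and dose curves were fitted.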

[7] = system: OVISE cells; assay: Viability of OVISE cells with and without SLC26A2 knockout; type: cell-based, human; conditions: CRISPR/Cas9 SLC26A2 knockout
Summary of the method: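 OVISE cells were grown in RPMI with 10% FBS and used with or without CRISPR/Cas9 SLC26A2 knockout; GFP sgRNA served as the non-targeting control. Indel frequency at the cut sites was checked by NGS. Cells were seeded at 2000 cells/well and dosed the next day. CellTiter-Glo viability was normalized to vehicle and reported as the mean of three independently treated wells with SD.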

[8] = system: LS1034 and REC1 cell lines; assay: Drug synergy/antagonism assays, LS1034 and REC1; type: cell-based, human
Summary of the method: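 LS1034 or REC1 cells received a dose-response matrix of test compound with paclitaxel, and viability was read by CellTiter-Glo. Signals were normalized to the median of DMSO wells on each plate. Bliss synergy scores were estimated across all dose combinations with default baseline correction. The value is the score with highest magnitude across combinations (max synergy).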

[9] = system: PDE3A-SLFN12; conditions: cited from earlier work
[10] = system: LS1034 cells; assay: Tepoxalin drug synergy/antagonism assay, LS1034; type: cell-based, human; conditions: LS1034, 5 days, tepoxalin doses above ~5 μM

In the case of COc1ccc(-n2nc(CCC(=O)O)cc2-c2ccc(Cl)cc2)cc1 [RWJ20142, 3-(5-(4-chlorophenyl)-1-(4-methoxyphenyl)-1H-pyrazol-3-yl)propanoic acid], the cell permeability [1] is reported as “not cell-permeable” and the “inhibition of ABCB1-expressing cancer cells” value [2] is reported as “no inhibition”.

With CC(C)C[C@H](NC(=O)[C@H](Cc1ccccc1)NC(=O)c1cnccn1)B(O)O [bortezomib] the “change of drug sensitivity after MTF1 knockout” value [3] was “did not alter sensitivity”.

With COc1ccc(-n2nc(CCC(=O)N(C)O)cc2-c2ccc(Cl)cc2)cc1 [tepoxalin] the ABCB1 inhibition [4] was “inhibit ABCB1 at high concentrations”, the “change of drug sensitivity after ABCB1 overexpression” value [5] was “increased drug sensitivity” and the IC50 [6] was 3.8 µM.

In the case of “bis(ethylmaltolato)oxovanadium(IV) [BEOV]”, the “sensitivity of cells after SLC26A2 knockout” value [7] is reported as “resistant”.

In the case of Cc1occc(=O)c1[O-].Cc1occc(=O)c1[O-].[O]=[V+2] [BMOV, bis(maltolato)oxovanadium(IV)], the “sensitivity of cells after SLC26A2 knockout” value [7] is reported as “resistant”.

In the case of COc1cc2c(cc1OC)CN(CCc1ccc(NC(=O)c3cc(OC)c(OC)cc3NC(=O)c3cnc4ccccc4c3)cc1)CC2 [tariquidar], the “maximum synergy score in combination with paclitaxel” value [8] is reported as “strongly synergistic”.

With COc1cc2c(cc1OC)CN(CCc1ccc(NC(=O)c3cccc4c(=O)c5cccc(OC)c5[nH]c34)cc1)CC2 [elacridar] the “maximum synergy score in combination with paclitaxel” value [8] was “strongly synergistic”.

For COc1cc2c(cc1OC)-c1c/c(=N\c3c(C)cc(C)cc3C)n(C)c(=O)n1CC2 [trequinsin], the “induction of PDE3A-SLFN12 interaction” value [9] is listed as “does not induce PDE3A-SLFN12 interaction”.

In the case of CCN(CC)C(=S)SSC(=S)N(CC)CC [disulfiram], the “effect of copper chelator tetrathiomolybdate (TTM) on the increased sensitivity” value ([3]; SF295 MTF1 knockout cells, co-treatment with 1 μM TTM) is reported as “completely reversed” and the “change of drug sensitivity after MTF1 knockout” value [3] is reported as “increased sensitivity”.

In the case of O[C@@H](COc1cccc2ncccc12)CN1CCN([C@@H]2c3ccccc3[C@@H]3[C@H](c4ccccc42)C3(F)F)CC1 [zosuquidar], the “Bliss synergy in combination with tepoxalin” value [10] is reported as “strong antagonism”.
